Data published in publication PMC5693771 (Bioorganic & medicinal chemistry letters, 2017).
Entries after “also recorded” stand apart in the source; their conditions may differ.

How the values were obtained:
[1] = system: HCV genotype 1b RNA replication; test: HCV genotype 1b subgenomic replicon assay in Huh-7 cells; format: cell-based, Hepatitis C virus (HCV); conditions: for EC90: Hepatitis C virus, GETYPE1B, Huh-7, read-out: Anti HCV activity EC90
In short: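 Each assay was run in replicate. Values are the mean and SD of three replicates.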

Huh-7 cells = test: Cytotoxicity in Huh-7 cells; format: cell-based; conditions: all four tested cell lines (Huh-7, PBM, CEM, Vero)

O=c1ccn([C@@H]2O[C@H](CO)[C@@H](O)C2(Br)Br)c(=O)[nH]1 [Compound 10a]
Concentration up to which no antiviral (anti-HCV) activity was shown ([1]; HCV genotype 1b replicon, Huh-7 cells): > 33 µM

Nc1ccn([C@@H]2O[C@H](CO)[C@@H](O)C2(Br)Br)c(=O)n1 [Compound 10b]
EC90 [1]: > 10 µM

CC(C)OC(=O)[C@H](C)N[P@](=O)(OC[C@H]1O[C@@H](n2ccc(=O)[nH]c2=O)C(Br)(Br)[C@@H]1O)Oc1ccccc1 [Compound 13a]
Cellular toxicity (in words) (Huh-7 cells): non-toxic; also recorded: no observed toxicity

CC(C)OC(=O)[C@H](C)N[P@](=O)(OC[C@H]1O[C@@H](n2cnc3c(N)ncnc32)C(Br)(Br)[C@@H]1O)Oc1ccccc1 [Compound 13c]
EC90 [1]: > 10 µM

CC(C)OC(=O)[C@H](C)N[P@](=O)(OC[C@H]1O[C@@H](n2cnc3c(=O)[nH]c(N)nc32)C(Br)(Br)[C@@H]1O)Oc1ccccc1 [Compound 13d]
EC90 [1]: > 10 µM
